# Measurements: ChEMBL document CHEMBL1125429, “Intriguing structure-activity relations underlie the potent inhibition of HIV protease by norstatine-based peptides” (J Med Chem, 1992)
# Assays:
# [1] = target: T1, Human immunodeficiency virus type 1 protease (Human immunodeficiency virus 1, UniProt Q72874); assay: Inhibitory activity of the Compound was tested against HIV protease enzyme.(value reported by Rich etal)
# [2] = target: T1, Human immunodeficiency virus type 1 protease; assay: (§1) Inhibitory activity of the Compound was tested against HIV protease enzyme
# In short: (§2)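 HIV-1 protease (BRU strain), microbially expressed; activity followed as hydrolysis of the octapeptide substrate VSQN-β-naphthylalanine-PIV, using a modified literature method.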
# [3] = target: T1, Human immunodeficiency virus type 1 protease; assay: as §1; in short: as §2; remark: listed apart in the source
# [4] = target: T1, Human immunodeficiency virus type 1 protease; assay: Inhibitory activity of the Compound was tested against HIV protease enzyme.
# In short: (§3)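 HIV-1 protease from the BRU strain was expressed in a microbial host. Activity was followed as hydrolysis of the octapeptide substrate VSQN-β-naphthylalanine-PIV, using a modified version of Heimbach's method.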
# [5] = target: T1, Human immunodeficiency virus type 1 protease; assay: Binding affinity against HIV Protease enzyme.(by Dixon analysis); in short: as §3
# [6] = target: T1, Human immunodeficiency virus type 1 protease; assay: Inhibitory activity of the Compound was tested against HIV protease enzyme.(value reported by Roche group)
# [7] = target: T1, Human immunodeficiency virus type 1 protease; assay: Binding affinity against HIV protease enzyme.(by Dixon analysis); in short: as §3
smiles,measurement,setting,value
CC(C)(C)OC(=O)[C@@H]1CCCN1C[C@H](O)[C@H](Cc1ccccc1)NC(=O)[C@H](CC(N)=O)NC(=O)OCc1ccccc1,IC50,[1],450 nM
same,IC50,[2],130 nM
same,IC50,[3],180 nM
CC(C)(C)NC(=O)[C@@H]1C[C@@H]2CCCC[C@@H]2CN1C(=O)[C@@H](O)[C@H](Cc1ccccc1)NC(=O)[C@H](CC(N)=O)NC(=O)OCc1ccccc1,IC50,[4],84 nM
CC(C)(C)NC(=O)[C@@H]1C[C@@H]2CCCC[C@@H]2CN1C(=O)[C@@H](O)[C@H](Cc1ccccc1)NC(=O)[C@H](CC(N)=O)NC(=O)c1ccc2ccccc2n1,IC50,[4],27 nM
CC(C)(C)NC(=O)[C@@H]1CCCCN1C(=O)[C@@H](O)[C@H](Cc1ccccc1)NC(=O)[C@H](CC(N)=O)NC(=O)OCc1ccccc1,IC50,[4],26 nM
CC(C)(C)NC(=O)[C@@H]1CCCN1C(=O)C(=O)[C@H](Cc1ccccc1)NC(=O)[C@H](CC(N)=O)NC(=O)OCc1ccccc1,IC50,[4],20 nM
CC(C)(C)NC(=O)[C@@H]1CCCN1C(=O)[C@@H](O)[C@H](Cc1ccccc1)NC(=O)[C@H](CC(N)=O)NC(=O)COc1cccc2ccccc12,Ki,[5],0.4 nM
same,IC50,[4],0.58 nM
CC[C@H](C)[C@H](NC(=O)[C@@H]1CCCN1C(=O)[C@@H](O)[C@H](Cc1ccccc1)NC(=O)[C@@H](CC(N)=O)NC(=O)OCc1ccccc1)C(=O)N[C@H](C(=O)OC)C(C)C,IC50,[4],3.1 nM
CC(C)[C@H](NC(=O)OCc1ccccc1)C(=O)N[C@@H](Cc1ccccc1)[C@H](O)C(=O)N1CCC[C@H]1C(=O)NC(C)(C)C,IC50,[4],4.3 nM
CC(C)(C)NC(=O)[C@@H]1CCCN1C(=O)[C@@H](O)[C@H](Cc1ccccc1)NC(=O)[C@H](CC(N)=O)NC(=O)OCc1ccccc1,Ki,[5],4 nM
same,IC50,[4],7.4 nM
CC(C)(C)NC(=O)[C@@H]1CCCN1C(=O)[C@@H](O)[C@H](Cc1ccccc1)NC(=O)[C@H](CC(N)=O)NC(=O)COc1ccc2ccccc2c1,IC50,[4],1.3 nM
CC(C)(C)NC(=O)[C@@H]1CCCN1C[C@@H](O)[C@H](Cc1ccccc1)NC(=O)[C@H](CC(N)=O)NC(=O)OCc1ccccc1,IC50,[6],210 nM
CC(C)(C)NC(=O)[C@@H]1CC2CCCCC2CN1C[C@@H](O)[C@H](Cc1ccccc1)NC(=O)[C@H](CC(N)=O)NC(=O)OCc1ccccc1 (stereo not given in full),IC50,[6],< 2.7 nM
CC(C)(C)OC(=O)[C@@H]1CCCN1C[C@@H](O)[C@H](Cc1ccccc1)NC(=O)OCc1ccccc1,IC50,[6],6500 nM
CC[C@H](C)[C@H](NC(=O)[C@@H]1CCCN1C(=O)[C@H](O)[C@H](Cc1ccccc1)NC(=O)[C@H](CC(N)=O)NC(=O)OCc1ccccc1)C(=O)N[C@H](C(=O)OC)C(C)C,IC50,[4],25 nM
CC(C)(C)NC(=O)[C@@H]1CCCN1C(=O)C(=O)[C@H](Cc1ccccc1)NC(=O)OCc1ccccc1,IC50,[4],600 nM
CC(C)[C@H](NC(=O)COc1cccc2ccccc12)C(=O)N[C@@H](Cc1ccccc1)[C@H](O)C(=O)N1CCC[C@H]1C(=O)NC(C)(C)C,IC50,[4],1.9 nM
CC(C)(C)NC(=O)[C@@H]1CCCN1C(=O)[C@H](O)[C@H](Cc1ccccc1)NC(=O)[C@H](CC(N)=O)NC(=O)OCc1ccccc1,IC50,[4],3100 nM
CC(C)(C)NC(=O)[C@@H]1CCCN1C(=O)[C@@H](O)[C@H](Cc1ccccc1)NC(=O)OCc1ccccc1,IC50,[4],460 nM
CC(C)(C)NC(=O)[C@@H]1CCCN1C(=O)[C@@H](O)[C@H](Cc1ccccc1)NC(=O)[C@H](CC(N)=O)NC(=O)c1ccc2ccccc2n1,IC50,[4],1.1 nM
same,Ki,[7],0.9 nM
CC(C)(C)NC(=O)[C@@H]1CCCCN1C[C@@H](O)[C@H](Cc1ccccc1)NC(=O)[C@H](CC(N)=O)NC(=O)OCc1ccccc1,IC50,[6],18 nM
